For experiment [1], the target named is T1, Growth hormone secretagogue receptor type 1 (Homo sapiens, UniProt Q92847). Briefly: Ability to inhibit ghrelin induced increase in intracellular [Ca2+] in CHO-K cells was determined by FLIPR assay. In kind it is functional, cell-based. The method in brief:
(§1)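 Antagonist mode in CHO-K cells stably expressing human GHS-R, grown to confluency overnight. Cells were loaded with Fluo-4 AM plus probenecid in DPBS for 1–3h in the dark at room temperature, then washed. Compound was added in 0.1% BSA/4% DMSO DPBS and read for 3min. Ghrelin was then added and read a further 3min at ex 488/em 520nm. IC50 from sigmoidal fit.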

Experiment [2] has as its target T1, Growth hormone secretagogue receptor type 1. The experiment is described as follows: Ability to displace [125I]ghrelin from cloned human GHS-R expressed in CHO-K cells was determined (Kd of ghrelin is 0.4 nM). The class given is cell-based.
For experiment [3] the target is unchanged. Briefly: Binding affinity to displace [125I]ghrelin from cloned human GHS-R expressed in CHO-K cells was determined (Kd of ghrelin is 0.4 nM). The class given is cell-based.
The target is the same in experiment [4]. The experiment is described as follows: Ability to inhibit ghrelin induced increase in intracellular [Ca2+] in CHO-K cells. The class given is functional, cell-based. The method in brief:
as §1

The target in experiment [5] is Growth hormone secretagogue receptor type 1 (Rattus norvegicus, UniProt O08725). The experiment is described as follows: Inhibitory concentration against rat Growth hormone secretagogue receptor.
Experiment [6] concerns the target Growth hormone secretagogue receptor type 1 (Mus musculus, UniProt Q99P50). The experiment is described as follows: Inhibitory concentration against mouse Growth hormone secretagogue receptor.

These results are taken from ChEMBL document CHEMBL1137912, “Novel isoxazole carboxamides as growth hormone secretagogue receptor (GHS-R) antagonists” (Bioorg Med Chem Lett, 2004).

T1 sequence (Q92847 whole entry): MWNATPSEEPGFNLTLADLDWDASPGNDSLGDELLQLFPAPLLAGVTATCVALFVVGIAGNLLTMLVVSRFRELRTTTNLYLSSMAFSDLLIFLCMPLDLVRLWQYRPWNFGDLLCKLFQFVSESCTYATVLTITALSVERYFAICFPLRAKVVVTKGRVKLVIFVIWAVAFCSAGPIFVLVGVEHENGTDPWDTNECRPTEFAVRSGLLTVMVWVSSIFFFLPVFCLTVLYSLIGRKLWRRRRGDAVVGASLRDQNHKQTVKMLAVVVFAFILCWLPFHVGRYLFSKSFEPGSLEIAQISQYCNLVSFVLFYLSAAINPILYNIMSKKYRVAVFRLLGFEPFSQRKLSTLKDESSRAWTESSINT
Sequence of Growth hormone secretagogue receptor type 1 (Rattus norvegicus, UniProt O08725) (O08725 whole entry): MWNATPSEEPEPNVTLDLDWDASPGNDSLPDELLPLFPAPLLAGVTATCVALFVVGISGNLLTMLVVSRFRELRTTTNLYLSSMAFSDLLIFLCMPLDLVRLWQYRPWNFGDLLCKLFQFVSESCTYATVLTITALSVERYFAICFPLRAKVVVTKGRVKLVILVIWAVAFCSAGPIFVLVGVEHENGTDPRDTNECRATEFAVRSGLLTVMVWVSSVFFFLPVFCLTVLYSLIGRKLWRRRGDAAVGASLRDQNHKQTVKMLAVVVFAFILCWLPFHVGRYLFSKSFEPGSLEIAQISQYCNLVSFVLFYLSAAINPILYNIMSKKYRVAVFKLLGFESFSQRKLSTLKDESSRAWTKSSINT
Sequence of Growth hormone secretagogue receptor type 1 (Mus musculus, UniProt Q99P50) (Q99P50 whole entry): as the sequence (O08725 whole entry) above, with P30S, A249S counted along it

The IC50 is the concentration that gives 50% inhibition. A high value points to weaker potency. For the compound `CCN(CC)c1ccc(NC(=O)c2c(-c3c(Cl)cccc3Cl)noc2CCC2OCCCO2)cc1`, the IC50 is 19 nM in experiment [1] and 6 nM in experiment [2].

On to `CCN(CC)c1ccc(NC(=O)c2c(-c3c(Cl)cccc3Cl)noc2C)cc1`, for which the IC50 in experiment [3] is 130 nM; in experiment [1] it was 180 nM.

With `CCN(CC)c1ccc(NC(=O)c2c(-c3c(Cl)cccc3Cl)noc2CCCO)cc1`, the IC50 came to 308 nM in experiment [1] and 132 nM in experiment [2].

With `CCN(CC)c1ccc(NC(=O)c2c(-c3c(Cl)cccc3Cl)noc2CCN2CCN(C)C2=O)cc1`, the IC50 in experiment [1] amounted to 10 nM; in experiment [2], 21 nM.

As to `CCN(CC)[C@H]1CC[C@H](NC(=O)c2c(-c3c(Cl)cccc3Cl)noc2CCC2OCCCO2)CC1`, the IC50 in experiment [4] came out at 3 nM; in experiment [2], 87 nM.

As to `CCN(CC)c1ccc(NC(=O)c2c(-c3c(Cl)cccc3Cl)noc2CCOC)cc1`, the IC50 in experiment [1] turned out to be 115 nM; in experiment [2], 110 nM.

As for `CCN(CC)[C@H]1CC[C@H](NC(=O)c2c(-c3c(Cl)cccc3Cl)noc2CCN2CCCCC2=O)CC1`, the IC50 in experiment [1] worked out at 190 nM; in experiment [2] it was 139 nM.

As to `CCN(CC)c1ccc(NC(=O)c2c(-c3c(Cl)cccc3Cl)noc2CCC2CCCO2)cc1` (configuration not stated), the half-maximal inhibitory concentration (IC50) in experiment [1] and in experiment [2] was 57 nM each time.

With `CCN(CC)c1ccc(NC(=O)c2c(-c3c(Cl)cccc3Cl)noc2CCc2cccc3c2OCO3)cc1`, the 50% inhibitory concentration (IC50) in experiment [1] is 564 nM; in experiment [2] it was 162 nM.

Consider `CCN(CC)c1ccc(NC(=O)c2c(-c3c(Cl)cccc3Cl)noc2CCN2CCCC2=O)cc1`, for which the IC50 in experiment [1] and in experiment [2] was 18 nM throughout.

For the compound `CCN(CC)c1ccc(NC(=O)c2c(-c3c(Cl)cccc3Cl)noc2CCC2CCCCO2)cc1` (configuration not stated), the IC50 in experiment [1] came out at 102 nM; in experiment [2] it was 39 nM.

Regarding `CCN(CC)c1ccc(NC(=O)c2c(-c3c(Cl)cccc3Cl)noc2C(C)C)cc1`, the values for the IC50 in experiment [1] and in experiment [2] were 861 nM and 150 nM, respectively.

As to `CCN(CC)c1ccc(NC(=O)c2c(-c3c(Cl)cccc3Cl)noc2CCC2CCOCC2)cc1`, the IC50 in experiment [1] is 146 nM; in experiment [2], 29 nM.

Take `CCCc1onc(-c2c(Cl)cccc2Cl)c1C(=O)Nc1ccc(N(CC)CC)cc1`: the IC50 in experiment [1] is 492 nM; in experiment [2] it was 131 nM.

With `CCN(CC)c1ccc(NC(=O)c2c(-c3c(Cl)cccc3Cl)noc2CN2CCCC2=O)cc1`, the IC50 in experiment [1] is 98 nM; in experiment [2], 122 nM.

On to `CCN(CC)[C@H]1CC[C@H](NC(=O)c2c(-c3c(Cl)cccc3Cl)noc2CCC2CCCO2)CC1` (some centres not stated), for which the IC50 was found to be 103 nM in experiment [1] and 194 nM in experiment [2].

Take `CCc1onc(-c2c(Cl)cccc2Cl)c1C(=O)Nc1ccc(N(CC)CC)cc1`: the IC50 in experiment [1] was 319 nM; in experiment [2], 147 nM.

As for `CCN(CC)c1ccc(NC(=O)c2c(-c3c(Cl)cccc3Cl)noc2CCC2OCCO2)cc1`, the IC50 in experiment [1] turned out to be 56 nM; in experiment [2], 25 nM.

For `CCN(CC)c1ccc(NC(=O)c2c(-c3c(Cl)cccc3Cl)noc2CCN2CCCCC2=O)cc1`, the IC50 worked out at 8 nM in experiment [1] and 9 nM in experiment [2].

For `CCN(CC)c1ccc(NC(=O)c2c(-c3c(Cl)cccc3Cl)noc2CCN(C)C(C)=O)cc1`, the IC50 in experiment [1] came out at 19 nM; in experiment [2], 34 nM.

Turning to `CCN(CC)[C@H]1CC[C@H](NC(=O)c2c(-c3c(Cl)cccc3Cl)noc2CCc2ccc3c(c2)OCO3)CC1`, the IC50 in experiment [5] came out at 12 nM; in experiment [1] it was 54 nM; in experiment [2] it was 32 nM; in experiment [6] it was 7 nM.

Consider `CCN(CC)c1ccc(NC(=O)c2c(-c3c(Cl)cccc3Cl)noc2CCN2C(=O)CCC2(C)C)cc1`, for which the results for the IC50 in experiment [1] and in experiment [2] were 15 nM and 39 nM, respectively.

With `CCN(CC)c1ccc(NC(=O)c2c(-c3c(Cl)cccc3Cl)noc2CCc2ccccc2OC)cc1`, the IC50 in experiment [1] amounted to 714 nM; in experiment [2] it was 389 nM.

Turning to `CCN(CC)[C@H]1CC[C@H](NC(=O)c2c(-c3c(Cl)cccc3Cl)noc2C)CC1`, the IC50 in experiment [1] came to 57 nM; in experiment [2], 53 nM.

For `CCN(CC)c1ccc(NC(=O)c2c(-c3c(Cl)cccc3Cl)noc2CCc2ccc3c(c2)OCO3)cc1`, the IC50 came to 93 nM in experiment [1] and 47 nM in experiment [2].
